Source: ChEMBL document CHEMBL1132230, “1-(1,2,5-Thiadiazol-4-yl)-4-azatricyclo[2.2.1.0(2,6)]heptanes as new potent muscarinic M1 agonists: structure-activity relationship for 3-aryl-2-propyn-1-yloxy and 3-aryl-2-propyn-1-ylthio derivatives” (J Med Chem, 1999)

Legend:
[1] = target: T1, Muscarinic acetylcholine receptor M2 (Rattus norvegicus, UniProt P10980); experiment: Inhibition of [3H]- Oxo-M binding at Muscarinic acetylcholine receptor M2 in rat brain membranes.; assay type: cell membranes
T1 sequence (P10980 whole entry): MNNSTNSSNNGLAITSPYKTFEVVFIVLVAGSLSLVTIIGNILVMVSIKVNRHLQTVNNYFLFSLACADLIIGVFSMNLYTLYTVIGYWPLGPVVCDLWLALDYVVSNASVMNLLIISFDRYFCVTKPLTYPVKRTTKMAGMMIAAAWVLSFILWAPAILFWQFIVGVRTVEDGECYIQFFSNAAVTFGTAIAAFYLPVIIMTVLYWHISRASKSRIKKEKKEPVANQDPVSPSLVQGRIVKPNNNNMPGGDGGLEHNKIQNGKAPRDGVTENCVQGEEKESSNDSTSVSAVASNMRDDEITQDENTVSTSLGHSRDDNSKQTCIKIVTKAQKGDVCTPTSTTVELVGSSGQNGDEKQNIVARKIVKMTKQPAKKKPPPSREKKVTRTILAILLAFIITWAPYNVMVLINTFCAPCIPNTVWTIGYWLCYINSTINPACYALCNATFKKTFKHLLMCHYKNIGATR
In short: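 Rat cortex homogenized in 20 mM HEPES pH 7.4 and centrifuged at 40000g. Membranes incubated 60 min at room temperature with 1 nM (final) [³H]oxotremorine-M and compound. Separated on PEI-soaked GF/C filters and counted by scintillation. Nonspecific binding defined with 10 μM arecoline. Value reported as IC50.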

[2] = target: T2, Muscarinic acetylcholine receptor M1 (Homo sapiens, UniProt P11229); experiment: Stimulation of phosphoinositol hydrolysis in the mouse fibroblast cell line A9L-M1 expressing Muscarinic acetylcholine receptor M1.; assay type: functional, cell-based
T2 sequence (P11229 whole entry): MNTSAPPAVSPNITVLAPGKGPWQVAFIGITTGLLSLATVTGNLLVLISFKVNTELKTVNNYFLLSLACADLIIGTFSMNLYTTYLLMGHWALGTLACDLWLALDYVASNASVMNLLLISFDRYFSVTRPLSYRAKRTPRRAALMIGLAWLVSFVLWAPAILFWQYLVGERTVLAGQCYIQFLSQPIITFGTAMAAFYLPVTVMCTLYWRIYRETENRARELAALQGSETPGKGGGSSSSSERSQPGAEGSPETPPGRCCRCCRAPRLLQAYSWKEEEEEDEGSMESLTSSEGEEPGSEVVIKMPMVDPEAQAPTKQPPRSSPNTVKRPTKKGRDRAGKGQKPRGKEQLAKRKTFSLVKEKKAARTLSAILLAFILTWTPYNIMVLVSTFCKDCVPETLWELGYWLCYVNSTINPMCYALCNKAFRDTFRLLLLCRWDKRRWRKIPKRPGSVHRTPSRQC

[3] = target: T3, Muscarinic acetylcholine receptor M2 (Homo sapiens) (UniProt P08172); experiment: Inhibition of forskolin induced c-AMP formation in CHO-M2 cells expressing human M2 receptor.; assay type: functional, cell-based
T3 sequence (whole entry): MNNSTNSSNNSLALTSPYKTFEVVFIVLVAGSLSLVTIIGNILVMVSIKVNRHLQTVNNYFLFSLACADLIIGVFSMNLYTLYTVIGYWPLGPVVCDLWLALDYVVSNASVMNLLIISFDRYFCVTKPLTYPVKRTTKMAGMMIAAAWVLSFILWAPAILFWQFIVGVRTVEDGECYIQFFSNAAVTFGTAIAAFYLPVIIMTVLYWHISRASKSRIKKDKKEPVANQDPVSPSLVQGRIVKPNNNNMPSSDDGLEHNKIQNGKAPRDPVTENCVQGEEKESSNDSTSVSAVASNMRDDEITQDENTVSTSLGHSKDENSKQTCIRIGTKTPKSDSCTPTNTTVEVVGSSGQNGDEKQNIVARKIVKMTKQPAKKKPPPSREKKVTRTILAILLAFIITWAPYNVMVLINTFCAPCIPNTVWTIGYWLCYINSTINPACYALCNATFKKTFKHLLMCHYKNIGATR
In short: (§1)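 CHO cells transfected with human M2 receptor plasmid and cultured with atropine and methotrexate; atropine withdrawn overnight. Cells detached with PBS/1 mM EDTA, then preincubated 30 min at 0 °C in DMEM/20 mM HEPES pH 7.4 with 0.5 mM IBMX. Compound added and 10 μM forskolin (final) started a 10 min, 37 °C incubation, stopped with ice-cold ethanol. cAMP measured by radioimmunoassay.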

[4] = target: T4, Muscarinic acetylcholine receptor M2 (Homo sapiens, UniProt P08172); experiment: Compound was tested for its potency at M-2 receptor by inhibiting forskolin induced c-AMP formation in CHO-M2 cells human M2 receptor; assay type: functional, cell-based; in short: as §1
T4 sequence (P08172 whole entry): T3 sequence (whole entry)

[5] = Ratio of EC50(CHO-M2) and EC50(A9L-M1); assay type: functional
In short: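 Ratio of EC50 for inhibition of forskolin-stimulated cAMP in human-M2 CHO cells to EC50 for PI hydrolysis in A9L-M1 cells, both measured in this work.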

[6] = target: T3, Muscarinic acetylcholine receptor M2 (Homo sapiens); experiment: Compound was tested for its potency towards Muscarinic acetylcholine receptor M2 by inhibiting forskolin induced c-AMP formation in CHO-M2 cells expressing human Muscarinic acetylcholine receptor M2 receptor; assay type: functional, cell-based; in short: as §1
[7] = target: T2, Muscarinic acetylcholine receptor M1; experiment: (§2) Compound was tested for its ability to stimulate phosphoinositol (PI) hydrolysis in the mouse fibroblast cell line A9L-M1 expressing Muscarinic acetylcholine receptor M1 (100 uM concentration); assay type: functional, cell-based
In short: (§3)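 A9L mouse fibroblasts stably expressing M1, grown to confluence in DMEM/10% FCS with 1.3 μCi/mL [³H]inositol for 48 h, detached with trypsin and resuspended in HEPES/LiCl buffer (LiCl 10 mM, pH 7.4). Cells incubated 45 min at 37 °C with compound up to 100 μM. Total [³H]inositol phosphates separated by ion exchange and counted.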

[8] = target: T5, Muscarinic acetylcholine receptor M1 (Homo sapiens) (UniProt P11229); experiment: as §2; assay type: functional, cell-based; in short: as §3
T5 sequence (whole entry): T2 sequence (P11229 whole entry)

[9] = target: T3, Muscarinic acetylcholine receptor M2 (Homo sapiens); experiment: Compound was tested for its potency at Muscarinic acetylcholine receptor M2 by inhibiting forskolin induced c-AMP formation in CHO-M2 cells expressing human M2 receptor; assay type: functional, cell-based
In short: (§4)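 Human M2 receptor plasmid transfected into CHO cells […], cultured in DMEM/10% FBS with 1 μM atropine and 1 μM methotrexate; atropine-free medium overnight before assay. Cells detached with PBS + 1 mM EDTA, washed into DMEM + 20 mM HEPES pH 7.4 + 0.5 mM IBMX, preincubated 30 min at 0 °C. Forskolin 10 μM final, 10 min at 37 °C; ethanol stop; cAMP by radioimmunoassay.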

[10] = target: T4, Muscarinic acetylcholine receptor M2; experiment: Compound was tested for its potency towards Muscarinic acetylcholine receptor M2 by inhibiting forskolin induced c-AMP formation in CHO-M2 cells; assay type: functional, cell-based; in short: as §4
[11] = target: T1, Muscarinic acetylcholine receptor M2; experiment: In vitro Muscarinic acetylcholine receptor M2 binding was evaluated in rat brain membranes by using [3H]- Oxo-M; assay type: cell membranes
In short: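 Rat cortex homogenized in 20 mM Hepes pH 7.4 and spun 10 min at 40000g; pellet resuspended and incubated with [3H]oxotremorine-M (1 nM final) plus test drug for 60 min at room temperature. Bound and free separated by vacuum filtration on PEI-presoaked GF/C filters, then scintillation counting.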

For Clc1ccc(C#CCSc2nsnc2C23CN4CC2C3C4)cc1, which IC50 [1] is on record?
The IC50 was 242 nM.

What about the EC50 [2] of the same compound?
The EC50 was 107 nM.

And the Max [3]?
The Max was 76%.

And the EC50 [4]?
The EC50 was 80 nM.

And the Ratio [5]?
The Ratio was 1.

For C[N+](C)(C)CCOC(N)=O, which Max [6] is on record?
Its Max is 100%.

With CN1CCC=C(c2nsnc2OCC#Cc2ccccc2)C1 as the compound, how does the IC50 [1] read?
Its IC50 is 14 nM.

What about the Max [3] of the same compound?
The Max was 115%.

What about the Ratio [5] of the same compound?
The Ratio was 2.

With Clc1cc(Cl)cc(C#CCSc2nsnc2C23CN4CC2C3C4)c1 as the compound, how does the IC50 [1] read?
Its IC50 is 788 nM.

What about the EC50 [2] of the same compound?
The EC50 was 1810 nM.

And the Max [3]?
The Max was 84%.

What about the EC50 [4] of the same compound?
Its EC50 is 528 nM.

And the Ratio [5]?
The Ratio was 0.3.

With Fc1cccc(C#CCOc2nsnc2C23CN4CC2C3C4)c1 as the compound, how does the IC50 [1] read?
The IC50 was 21 nM.

And the EC50 [7]?
Its EC50 is 4.9 nM.

What about the Max [8] of the same compound?
Its Max is 91%.

And the EC50 [4]?
Its EC50 is 683 nM.

And the Ratio [5]?
Its Ratio is 139.

What does the source list for Clc1cc(Cl)cc(C#CCOc2nsnc2C23CN4CC2C3C4)c1?
IC50 [1]: 1690 nM; EC50 [2]: 1200 nM; Max [3]: 23%

For Fc1ccc(C#CCSc2nsnc2C23CN4CC2C3C4)cc1, which IC50 [1] is on record?
Its IC50 is 20 nM.

And the EC50 [2]?
The EC50 was 4.5 nM.

And the Max [3]?
Its Max is 88%.

What about the EC50 [4] of the same compound?
The EC50 was 83 nM.

And the Ratio [5]?
The Ratio was 18.

Which IC50 [1] does the source give for Fc1cccc(C#CCSc2nsnc2C23CN4CC2C3C4)c1 here?
The IC50 was 26 nM.

And the EC50 [2]?
Its EC50 is 2.5 nM.

What about the Max [3] of the same compound?
Its Max is 106%.

What about the EC50 [4] of the same compound?
The EC50 was 904 nM.

What about the Ratio [5] of the same compound?
The Ratio was 362.

Which IC50 [1] does the source give for C(#Cc1ccccc1)CSc1nsnc1C12CN3CC1C2C3 here?
The IC50 was 27 nM.

What about the EC50 [2] of the same compound?
The EC50 was 61.9 nM.

What about the Max [3] of the same compound?
The Max was 106%.

And the EC50 [4]?
Its EC50 is 853 nM.

What about the Ratio [5] of the same compound?
The Ratio was 14.

What does the source list for Fc1cc(F)cc(C#CCOc2nsnc2C23CN4CC2C3C4)c1?
IC50 [1]: 30 nM; EC50 [2]: 20.2 nM; Max [3]: 68%; EC50 [4]: 2690 nM; Ratio [5]: 133

With C(#Cc1ccccc1)COc1nsnc1C12CN3CC1C2C3 as the compound, how does the IC50 [1] read?
The IC50 was 16 nM.

What about the Max [9] of the same compound?
Its Max is 99%.

What about the Ratio [5] of the same compound?
Its Ratio is 11.

With Clc1ccc(C#CCOc2nsnc2C23CN4CC2C3C4)cc1 as the compound, how does the IC50 [1] read?
The IC50 was 63 nM.

And the Max [3]?
Its Max is 102%.

What about the EC50 [4] of the same compound?
Its EC50 is 1210 nM.

For Fc1cc(F)cc(C#CCSc2nsnc2C23CN4CC2C3C4)c1, which IC50 [1] is on record?
The IC50 was 28 nM.

What about the EC50 [2] of the same compound?
Its EC50 is 7.6 nM.

What about the Max [3] of the same compound?
The Max was 79%.

And the EC50 [4]?
Its EC50 is 1660 nM.

What about the Ratio [5] of the same compound?
The Ratio was 218.

Which IC50 [1] does the source give for Fc1ccc(C#CCOc2nsnc2C23CN4CC2C3C4)cc1 here?
Its IC50 is 10 nM.

And the EC50 [2]?
The EC50 was 71 nM.

And the Max [3]?
Its Max is 109%.

What about the EC50 [4] of the same compound?
The EC50 was 791 nM.

And the Ratio [5]?
The Ratio was 11.

Which EC50 [10] does the source give for COc1cccc(C#CCO/N=C2\CN3CCC2C3)c1 (stereo not given) here?
The EC50 was 26700 nM.

What about the IC50 [11] of the same compound?
Its IC50 is 150 nM.

What about the EC50 [2] of the same compound?
The EC50 was 7120 nM.

What about the Max [6] of the same compound?
The Max was 89%.

And the Ratio [5]?
The Ratio was 4.

For CCCCCCOc1nsnc1C1=CCCN(C)C1 [XANOMELINE], which IC50 [11] is on record?
The IC50 was 16 nM.

What about the Max [6] of the same compound?
The Max was 82%.

What does the source list for Clc1cccc(C#CCOc2nsnc2C23CN4CC2C3C4)c1?
IC50 [1]: 47 nM; EC50 [2]: 10.5 nM; Max [3]: 101%; EC50 [4]: 2280 nM; Ratio [5]: 217

Which IC50 [1] does the source give for Fc1cc(Cl)cc(C#CCOc2nsnc2C23CN4CC2C3C4)c1 here?
The IC50 was 92 nM.

What about the EC50 [2] of the same compound?
Its EC50 is 110 nM.

What about the Max [3] of the same compound?
Its Max is 76%.

And the EC50 [4]?
Its EC50 is 1480 nM.

And the Ratio [5]?
Its Ratio is 13.

What does the source list for Fc1cc(Cl)cc(C#CCSc2nsnc2C23CN4CC2C3C4)c1?
IC50 [1]: 142 nM; EC50 [2]: 46 nM; Max [3]: 90%; EC50 [4]: 763 nM; Ratio [5]: 17

With Clc1cccc(C#CCSc2nsnc2C23CN4CC2C3C4)c1 as the compound, how does the IC50 [1] read?
The IC50 was 49 nM.

What about the EC50 [2] of the same compound?
Its EC50 is 9 nM.

And the Max [3]?
Its Max is 96%.

What about the EC50 [4] of the same compound?
Its EC50 is 673 nM.

And the Ratio [5]?
The Ratio was 74.
